# Compounds with a hit are over-represented: about 12% of the library has one in this group of screens.
# ABCG2 block: human ABCG2 inhibition, ABCB1 as counter-screen; Q9UNQ0; IgMXP3 cells, JC-1 efflux, flow cytometry; inhibition, % at 6.6 µM; hit rate 0.1% among 190,000; AID 1325;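 active = inhibition above 80%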
#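 Assay system – ABCG2 IgMXP3 and barcoded ABCB1 CCRF-Adr cell mix · Input – 3 million cells/mL in well · Reagent – JC-1 fluorescent substrate · Compound – single test compound dose, 6.6 µM final · Timing – 10 min exposure at 25 °C with rotation, no wash · Detection – flow cytometry of retained JC-1 fluorescence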
# ABCB1 inh: blocks JC-1 efflux by human ABCB1 transporter; P08183; CCRF-Adr cells, flow cytometry; inhibition, % at 6.6 µM; hit rate 0.067% among 190,000; AID 1326; in the data active = inhibition above about 40%;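 note: higher value means more JC-1 retained so stronger ABCB1 efflux block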
# WT yeast gro inh: growth inhibition of WT yeast, mitochondrial fusion screen; mitochondrial fusion phenotypic screen, WT strain; inhibition, % at 10 µM; hit rate 2.1% among 190,000; in the data active = inhibition above about 58%; tested in S. cerevisiae
# Lmaj promast: Leishmania major promastigote growth inhibition; Leishmania major promastigotes, resazurin fluorescence viability; inhibition, % at 10 µM; hit rate 9% among 200,000; in the data active = inhibition above about 50%;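 note: promastigotes grown with compound for 44 hours at 28 °C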
# RAM inhibit: inhibitors of the yeast RAM network. hit rate 1.8% among 190,000. S. cerevisiae dse1pr::URA3 reporter, 5-FOA growth OD615, 2 d; analog-sensitive cbk1-as2 kinase mutant strain. inhibition, % at 50 µM;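 active = inhibition above a set limit, 3 SD over mean compound inhibition, cut at about 8.4% in these data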;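 note: inhibition rescues growth on 5-FOA so higher OD means more RAM inhibition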
# A number is an active result; – = inactive; · = no result shown.
SMILES,ABCG2 block,ABCB1 inh,WT yeast gro inh,Lmaj promast,RAM inhibit
CCOc1cccc(C(=O)Nc2ccc3oc(Cc4ccc(Cl)cc4)nc3c2)c1,–,–,58.8,–,10.6
CC(O)CNc1ccc(-c2nn(C)c(=O)c3ccccc23)cc1[N+](=O)[O-] (configuration not stated),–,–,–,–,–
O=C(N/N=C/c1ccccn1)c1cccs1,–,–,–,77,–
COc1ccccc1C(c1nnnn1CCc1ccccc1)N1CCN(c2ccccc2)CC1 (configuration not stated),–,–,–,–,–
CCn1c(/C=C/c2c[nH]c3ccccc23)nc2ccccc2c1=O,–,–,–,–,–
Cc1cc(NCc2ccc3c(c2)OCO3)n2nc(C)nc2n1,–,–,–,–,–
COCCSc1ccccc1C(=O)N1CCN(Cc2ccccc2)CC1,–,–,–,–,–
CC(C)(Oc1ccc(Cl)cc1)C(=O)N(Cc1ccccc1)c1ccccn1,–,·,–,87,–
COc1cccc(NC(=O)CNC(=O)c2ccccc2)c1,–,–,–,–,–
O=C(N/N=C/c1ccccc1Cl)c1nc2ccc([N+](=O)[O-])cc2c(=O)[nH]1,–,–,–,–,10.2
O=C(N/N=C/c1ccccn1)c1ccccc1,–,–,–,–,–
Cc1ccc2nc(Cl)c(/C=N/NC(=O)c3ccccc3O)cc2c1,–,–,62,–,–
COc1cc(NC(=S)N2CCN(C(=O)C3CCCO3)CC2)c(OC)cc1Cl (configuration not stated),–,–,–,–,–
CCN(Cc1ccccc1)C(=O)c1ccc(CNS(=O)(=O)c2ccc(C)cc2)cc1,–,–,–,–,10.9
COc1ccc(C2C(C#N)=C(SC)NC3=C2C(=O)CC(C)(C)C3)cc1 (configuration not stated),–,–,78.6,–,–
c1coc(Cn2nnnc2CN2CCN(C3CCCC3)CC2)c1,–,–,–,74.0,–
Cc1ccc(Oc2cc(C)nc(-c3ccccc3O)n2)cc1,–,–,·,–,9.4
COc1ccccc1NC(=S)N(CCN1CCCCCC1)Cc1cccs1,–,–,–,57,–
Cc1ccnc2c(N3C(=O)C4C5c6ccccc6C(c6ccccc65)C4C3=O)cccc12 (configuration not stated),–,–,–,58,–
CCc1ccc(NC(=O)C(C)n2nc(C)c([N+](=O)[O-])c2C)cc1 (configuration not stated),–,–,–,–,–
CCN(CC)S(=O)(=O)c1ccc2c(c1)nc(SCC(=O)NC1CC1)n2-c1ccccc1OC,–,–,–,79.7,–
Cc1ccc(C(=O)C[n+]2ccc(Cc3ccccc3)cc2)cc1,–,–,–,85.9,–
C=CCN=C1SC(C)(C)C(=O)N1S(=O)(=O)c1ccc(C)cc1,–,–,–,–,–
CCCCc1cc(=O)oc2cc(C)cc(O)c12,–,–,–,82,–
Cc1c(NC(=O)C(C)OC(=O)CCc2ccccc2)c(=O)n(-c2ccccc2)n1C (configuration not stated),–,–,–,53.9,–
SMILES,ABCG2 block,ABCB1 inh,WT yeast gro inh,Lmaj promast,RAM inhibit
O=C(CCCc1c[nH]c2ccccc12)NCC1COc2ccccc2O1 (configuration not stated),–,–,–,55.2,–
N[C@@H](Cc1ccc(O)c(I)c1)C(=O)O,–,–,–,–,–
COc1cccc(-c2ccc(=O)n(CC(=O)Nc3ccc(S(=O)(=O)NCC(C)C)cc3)n2)c1,–,–,–,–,–
CCOc1cc(/C=C/c2ccc3cccc([N+](=O)[O-])c3n2)ccc1O,–,–,–,73,–
COCCn1c(=N)c(C(=O)NCCc2ccc(OC)cc2)cc2c(=O)n3cccc(C)c3nc21,–,–,–,–,–
O=C(c1cccs1)n1nc(-c2ccccc2)nc1NCc1ccc(F)cc1,–,–,–,–,8.6
CN1CCN(NC(=S)Nc2ccc(OC(F)F)cc2)CC1,–,–,–,–,–
N#Cc1ccccc1NC(=O)C1CC(=O)N(c2ccc3c4c(cccc24)CC3)C1 (configuration not stated),–,–,–,57,–
CN1/C(=C\C(=S)NC(=O)c2cccc(Br)c2)C(C)(C)c2ccccc21,–,–,65,–,8.9
CC(C)(C)c1ccccc1NC(=O)c1c(O)c2cccc3c2n(c1=O)CC3,–,–,–,–,–
COc1cccc(C(=O)NC(=S)Nn2cnnc2)c1OC,–,–,–,–,–
CC(C)Nc1nc(NC(C)C)nc(SCCOC(=O)Nc2ccc(Cl)cc2Cl)n1,–,–,65.7,–,–
CN(C)C(CNC(=S)Nc1ccc(Cl)cc1)c1cccnc1 (configuration not stated),–,–,–,–,–
CC(C)CC(=O)NC(=S)Nc1ccc(S(=O)(=O)N2CCN(C)CC2)cc1,–,–,–,67,–
O=C(Nc1ccc2c(c1)OCO2)c1cc(-c2cccnc2)nc2ccccc12,–,–,–,–,–
COc1ccc(C2N(c3ccc(Cl)cc3)N=C(C(C)=O)N(C)N2C(C)=O)cc1 (configuration not stated),–,–,67,58,–
S=C(NCc1ccccc1)N1CCn2cccc2C1c1ccncc1 (configuration not stated),–,–,–,–,–
COc1ccccc1-c1nc2n(n1)C(c1cccs1)C(C(=O)Nc1cccnc1)=C(C)N2 (configuration not stated),–,–,–,98.5,–
CC1CC(C)CN(c2ccc(C(=O)NCc3ccc4c(c3)OCO4)cc2[N+](=O)[O-])C1 (configuration not stated),–,–,–,–,–
CSc1ccccc1NC(=O)CN1CC(C)OC(C)C1 (configuration not stated),–,–,–,–,–
CC(NCC(=O)Nc1cc(S(=O)(=O)N2CCCCCC2)ccc1Cl)c1ccccc1 (configuration not stated),–,–,–,–,–
Cc1ccc(-c2nn3c(C)nnc3s2)cc1NC(=O)c1ccc(-c2cccc(Cl)c2)o1,–,–,–,–,–
CC(C)CC(=O)NC(=S)Nc1ccc(S(=O)(=O)Nc2nccs2)cc1,–,–,–,54.8,–
C/C(=N\NC(=O)c1c(Cl)cnn1C)c1ccc(NC(=O)c2ccncc2)cc1,–,–,–,–,–
O=[N+]([O-])c1cccc(N=NN(CCO)c2cccc([N+](=O)[O-])c2)c1,–,–,–,–,–
Cc1ccc(CNC(=O)C2CCCN(C(=O)N(C)C)C2)cc1 (configuration not stated),–,–,–,86.3,–
CCOC(=O)C1(CCCc2ccccc2)CCN(C(=O)C2CCCN(C(N)=O)C2)CC1 (configuration not stated),–,–,–,–,–
Cc1cccc(NC(=O)CSc2nnc(-c3cnccn3)n2Cc2ccco2)c1,–,–,–,–,9.9
Cc1ccc2cc(CN(CCCN3CCOCC3)C(c3nnnn3Cc3ccco3)C(C)C)c(=O)[nH]c2c1C (configuration not stated),·,·,·,67,·

# Compound activity as filed in PubChem BioAssay.
